Source: PubChem BioAssay (Sanford-Burnham Center for Chemical Genomics)
Most compounds without a hit are left out; they make up all but 3.3% or so of the library.
SENP6 block – blocks the human protease SENP6; AID 2599; Q9GZR1; inhibition, % at 10 µM; Recombinant SENP6 catalytic domain, aminoluciferin luminescence; 330,000 compounds, 1.8% hits;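 active = inhibition above about 50% at the single tested dose, limit read from the data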
SENP7 inh – inhibitors of human SENP7 protease; Q9BQF6; recombinant SENP7, Z-RLRGG-aminoluciferin luminescence, 40 min; inhibition, % at 5 µM; 330,000 compounds, 1.5% hits; AID 434973;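 active = inhibition above about 50% at the single test dose, limit read from the data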
Target sequence (Q9BQF6 706-1050 limits assumed): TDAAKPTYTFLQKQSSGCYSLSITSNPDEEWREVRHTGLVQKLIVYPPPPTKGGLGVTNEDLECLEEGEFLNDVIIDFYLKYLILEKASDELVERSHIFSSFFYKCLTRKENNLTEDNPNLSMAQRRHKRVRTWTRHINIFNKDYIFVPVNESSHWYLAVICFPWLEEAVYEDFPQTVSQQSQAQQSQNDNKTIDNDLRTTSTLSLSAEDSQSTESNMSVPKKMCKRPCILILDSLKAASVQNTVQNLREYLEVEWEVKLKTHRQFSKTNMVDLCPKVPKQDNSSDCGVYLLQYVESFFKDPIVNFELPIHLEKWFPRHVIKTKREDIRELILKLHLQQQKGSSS
SENP1 FRET inh – inhibitors of human SENP1 SUMO protease catalytic domain; Q9P0U3; recombinant SENP1 catalytic domain, CyPet-SUMO1-YPet FRET cleavage; inhibition, % at 10 µM; 360,000 compounds, 0.21% hits; AID 624204;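 active = inhibition at least 30% at 10 µM, raw YFP signal under a set limit, fluorescence ratio 0.5 to 1.5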
Target sequence (Q9P0U3 419-644 limits assumed): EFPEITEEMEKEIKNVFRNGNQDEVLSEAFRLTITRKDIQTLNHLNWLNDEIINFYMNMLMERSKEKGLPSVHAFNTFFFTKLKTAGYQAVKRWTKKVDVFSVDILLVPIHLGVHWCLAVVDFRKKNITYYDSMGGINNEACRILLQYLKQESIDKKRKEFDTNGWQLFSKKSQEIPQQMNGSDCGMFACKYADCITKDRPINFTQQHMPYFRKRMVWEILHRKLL
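Controls: no-enzyme wells low, DMSO-plus-enzyme wells high control. Test system: human recombinant His6-tagged SENP1 catalytic domain enzyme. Reagent: SFCypet-SUMO1-SFYpet FRET protein substrate, 25 nM final. Doses: one dose per compound, 10 µM, 0.5% DMSO. Detection: FRET, CFP and YFP emission. Timing: 50 min reaction at room temperature.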
SENP8 block-1 – inhibitors of human SENP8 protease | inhibition, % at 10 µM | purified SENP8, Z-RLRGG-aminoluciferin cleavage, luminescence | 330,000 compounds, 1.2% hits; in the data active = inhibition above about 50%
SENP8 block-2 – inhibitors of human SENP8 protease. Q96LD8. recombinant SENP8, Nedd8 substrate fluorescence. inhibition, % at 20 µM. 360,000 compounds, 0.64% hits. AID 602440; in the data active = inhibition mostly above about 40%, no sharp cut-off; inactive = mostly below about 27%
NRP1-CendR mod – NRP-1/CendR interaction modulation; FAM-RPARPAR peptide binding to NRP-1, fluorescence polarization; O14786; 360,000 compounds, 0.85% hits; inhibition, % at 25 µM; AID 602438;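 active = inhibition or corrected inhibition above about 18%, plus a signal ratio from 0.5 to 1.5, limit read from the data, passing the limit was not always enough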
SENP8 conf – SENP8 (human) inhibition, single concentration confirmation. shares compounds with SENP8 block-2. purified SENP8, Nedd8-AMC/pro-Nedd8 cleavage fluorescence, 30 min. inhibition, % at 25 µM. 1,400 compounds, 15% hits. AID 624319; in the data active = inhibition mostly above about 39%, no sharp cut-off; inactive = mostly below about 34%
Of the large screens only hits and unclear results are named; the others gave an inactive call (follow-up assays come after a bar, where shown).

Cc1ccc(S(=O)c2ccc([N+](=O)[O-])c3nonc23)cc1 (configuration not stated)	SENP8 block-2 61 (no result: SENP6 block, SENP7 inh, SENP8 block-1) | SENP8 conf inactive
Cc1ccc(Cc2cnc(NC(=O)/C(C#N)=C/c3ccc(-c4ccccc4[N+](=O)[O-])o3)s2)cc1	SENP8 block-2 47 | SENP8 conf inactive
COc1ccc(OS(=O)(=O)c2c(C)noc2C)cc1	SENP8 block-2 48 | SENP8 conf inactive
CNC(=S)N/N=C/c1ccc(-c2ccc(Cl)c([N+](=O)[O-])c2)o1	SENP8 block-2 33 | SENP8 conf inactive
CCOc1ccc(Br)cc1C1=NN(C(C)=O)C(c2ccc([N+](=O)[O-])s2)O1 (configuration not stated)	SENP8 block-2 59.8 | SENP8 conf 56.1
CCN(CC)c1ccc(C=Nc2ccc(N(C)C)cc2)c(O)c1	SENP8 block-2 52 | SENP8 conf inactive
COC(=O)CCCn1cc(CN2CC(N3CCN(Cc4ccccc4F)CC3)CS2(=O)=O)nn1 (configuration not stated)	none (no result: SENP6 block, SENP7 inh, SENP8 block-1)
O=C(c1ccccc1F)N1CCCC(N2CCN(Cc3ccc4c(c3)OCO4)CC2)C1 (configuration not stated)	none (no result: SENP6 block, SENP7 inh, SENP8 block-1)
CC(C)(C)c1ccc(CC(=O)N2CCC2(C)C(=O)NCc2cccs2)cc1 (configuration not stated)	none (no result: SENP6 block, SENP7 inh, SENP8 block-1)
NS(=O)(=O)c1ccc(N/N=C/c2ccc3c(c2)OCO3)c([N+](=O)[O-])c1	SENP8 block-2 44 | SENP8 conf inactive
CC1=NN(c2ccc(S(=O)(=O)O)cc2Cl)C(=O)C1	SENP8 block-2 75.6 | SENP8 conf inactive
O=C(O)c1cc(NN=C2c3ccccc3-c3ccccc32)ccc1Cl	none
CCCCCCCCN1C(=O)[C@H](CC(=O)N2CCOCC2)C[C@@]2(C(=O)OC)CCCCC=C12	none (no result: SENP6 block, SENP7 inh, SENP8 block-1)
c1ccc2nc(-c3nccs3)ccc2c1	none
CC(=O)Nc1ccc(C(=O)O)cc1	SENP8 block-2 46 | SENP8 conf inactive
O=C1Nc2ccccc2-n2nnnc2C1N1CCN(c2ccc(C(F)(F)F)cc2[N+](=O)[O-])CC1 (configuration not stated)	none (no result: SENP6 block, SENP7 inh, SENP8 block-1)
CC(=O)Oc1c(C)c(=O)n(C)c2ccccc12	none
C[C@H](CO)N1C[C@H](C)[C@@H](CN(C)C)Oc2c(NS(=O)(=O)c3ccc(F)cc3)cccc2C1=O	none
CCCc1nc2c(C)cc(Br)cn2c1Cc1cccc(F)c1	none (no result: SENP6 block, SENP7 inh, SENP8 block-1)
C=C(C)CNC(=S)Nc1cccc2cnccc12	none
O=[N+]([O-])c1cccc(-c2ccc(/C=N/NC(=S)Nc3cccc(F)c3)o2)c1	SENP8 block-2 52 | SENP8 conf inactive
CCOc1cc(/C=N/NC(=O)c2ccccn2)ccc1OC(=O)c1cccs1	none
CC(C)[C@H]1C(=O)Nc2ccccc2N1C(=O)N[C@@H](Cc1ccccc1)C(=O)N[C@@H](C(=O)O)c1ccccc1	SENP8 block-2 44 | SENP8 conf inactive
CC1=NN(c2cc(Cl)c(S(=O)(=O)O)cc2Cl)C(=O)C1	SENP8 block-2 65.9 (no result: SENP6 block, SENP7 inh, SENP8 block-1) | SENP8 conf inactive
COc1ccc(/C=N/N2C(C)CCCC2C)cc1O (configuration not stated)	none
CC(C(=O)NCCN1CCOCC1)(c1ccccc1)c1ccccc1	SENP8 block-2 67 | SENP8 conf inactive
CCOc1ccccc1NC(=O)COC(=O)c1ccccc1SCC(=O)N1CCCC1	none
Cc1cc(N2C(=O)Cc3ccccc3C2=O)ccc1C(C)C	SENP8 block-2 78 | SENP8 conf inactive
COc1ccc2nc(NCc3ccccc3)[nH]c2c1	none
N#Cc1ccc(S(=O)(=O)N2CCN(CC(=O)Nc3ccccc3C(=O)NC3CC3)CC2)cc1	none
Cc1cc(-c2ccc(S(=O)(=O)NCc3ccc(F)cc3)cc2)on1	none
Cc1ccccc1NNC(N)=S	SENP8 block-2 50.6 | SENP8 conf inactive
CCN(CC)c1ccc(N=Cc2ccc(N(CC)CC)cc2O)cc1	SENP8 block-2 58 | SENP8 conf inactive
COC1=CC(=O)OC(c2cccc([N+](=O)[O-])c2)C1 (configuration not stated)	none (no result: SENP6 block, SENP7 inh, SENP8 block-1)
O=[N+]([O-])c1ccc(N/N=C/c2c[nH]c3ccccc23)cc1	SENP8 block-2 52 | SENP8 conf inactive
CC(C)c1ccc(/C=N/NC(=O)c2cccc(Cl)c2)cc1	none (no result: SENP6 block, SENP7 inh, SENP8 block-1)
c1ccc(-c2ccc3cnccc3n2)cc1	none (no result: SENP6 block, SENP7 inh, SENP8 block-1)
COc1ccc(/C=C/C(=O)O/N=C(\N)c2ccccn2)cc1OC	none
C=Cn1cc(CNC[C@H]2O[C@@H](n3ccc(N)nc3=O)[C@H](O)[C@@H]2O)c(C)n1	none (no result: SENP6 block, SENP7 inh, SENP8 block-1)
O=C(COc1ccc(Cl)cc1)NCc1nnc(SCC(=O)Nc2ccccc2)o1	none
CC(=O)Nc1ccc(N)cc1	none
CCOC(=O)c1csc(COc2ccccc2Cl)n1	none
CC(=O)C1=NN(c2ccccc2)C(c2ccc3c(c2)OCO3)N1c1ccc(N2CCOCC2)cc1 (configuration not stated)	SENP8 block-2 44 | SENP8 conf inactive
CC(=O)c1ccc(S(=O)(=O)N2CCN(c3nc(-c4cccnc4)nc4ccccc34)CC2)cc1	none
Cn1cccc1CNC(=S)Nc1ccccc1Cl	SENP8 block-2 40 | SENP8 conf inactive
CCN(CC)S(=O)(=O)c1ccc(N2CCOCC2)c(NC(=O)C(=O)c2c(-c3ccccc3)cc3ccccn23)c1	SENP8 block-2 75 | SENP8 conf inactive
CCOC(=O)Cn1c2ccc(OC)cc2c2nc3ccccc3nc21	SENP8 block-2 58.2 | SENP8 conf inactive
C=C(CN(C)C)C(=O)c1ccc(OC2OC(COC(C)=O)C(OC(C)=O)C(OC(C)=O)C2OC(C)=O)cc1 (configuration not stated)	none (no result: SENP6 block, SENP7 inh, SENP8 block-1)
COc1ccccc1OCCNC(=O)c1cc(F)c(F)cc1Cl	SENP8 block-2 41.1 | SENP8 conf inactive
COc1ccc(S(=O)(=O)N2CCSC2c2ccc(OC)c(OC)c2)cc1 (configuration not stated)	SENP8 block-2 50.2 | SENP8 conf inactive
CCOc1ccccc1C(=O)N(CCC(=O)OC)c1ccccn1	SENP8 block-2 43 | SENP8 conf inactive
